Hits are enriched below; roughly 3.7% of the tested compounds scored in any of these assays.
KCNQ1 inh = human KCNQ1 channel inhibition; hit rate 1.3% among 310,000; B-score at 10 µM; CHO-K1 KCNQ1, FluxOR thallium flux fluorescence; stronger effect = higher value; P51787; AID 2642;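 active = compounds whose thallium flux B-score, printed positive for inhibition, exceeds three library SD while starting fluorescence stays within three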;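 note: channel opened by potassium depolarization with thallium stimulus after 20 min compound exposure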
KCNQ1 pot = potentiators or activators of human KCNQ1 potassium channel; CHO-K1 KCNQ1, thallium flux FluxOR fluorescence; stronger effect = higher value; hit rate 0.35% among 310,000; B-score at 10 µM; P51787;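 active = fluorescence ratio B-score, a plate-corrected score, at least three library SD, with initial intensity B-score within 5 SD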
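Assay system: CHO-K1 cells stably expressing KCNQ1. Medium: assay buffer for compound exposure, DMSO matched across wells. Timing: 37 °C overnight plating, 90-min dark dye load, 20-min compound pretreatment. Signal: kinetic FluxOR fluorescence, 10 s baseline plus 110 s post-stimulus.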
Kir21 inh = blocks the mouse Kir2.1 inward-rectifier potassium channel; P35561; AID 1672; hit rate 0.85% among 310,000; HEK293-Kir2.1, FluxOR thallium flux fluorescence; stronger effect = lower value; B-score at 10 µM;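 active = fluorescence ratio B-score at or below minus 3 SD of library scores, with starting-brightness B-score within 2 SD, cut at about -4.2 in these data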;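 note: channel flux triggered by added potassium and thallium sulfate stimulus; B-score of peak minus minimum fluorescence over baseline after thallium stimulus; more negative B-score means stronger Kir2.1 block with less thallium influx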
Target sequence (P35561 whole entry, looked up): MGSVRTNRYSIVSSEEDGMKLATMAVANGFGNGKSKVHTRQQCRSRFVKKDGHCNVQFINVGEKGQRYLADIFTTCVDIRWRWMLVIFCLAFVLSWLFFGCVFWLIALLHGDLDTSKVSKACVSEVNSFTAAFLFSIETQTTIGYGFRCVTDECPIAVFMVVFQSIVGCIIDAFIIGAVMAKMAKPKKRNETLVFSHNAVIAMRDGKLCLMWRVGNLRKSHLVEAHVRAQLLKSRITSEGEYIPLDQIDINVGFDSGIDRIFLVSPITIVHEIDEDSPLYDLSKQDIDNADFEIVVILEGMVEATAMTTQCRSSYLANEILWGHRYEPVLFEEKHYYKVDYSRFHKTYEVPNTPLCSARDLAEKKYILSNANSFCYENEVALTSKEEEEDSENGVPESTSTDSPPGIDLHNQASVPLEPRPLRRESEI
KCNK9 block = blocks the human KCNK9 two-pore domain potassium channel; Q9NPC2; HEK293 KCNK9, FluxOR thallium flux fluorescence; stronger effect = lower value; B-score at 10 µM; hit rate 1.2% among 310,000; AID 488922;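 active = ratio B-score over 3 SD below the library mean, with starting fluorescence within 5 SD of its mean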;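 note: negative B-score means less thallium flux so channel inhibition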
hERG rescue = hERG (human) protection from proarrhythmic block | CHO-hERG, FluxOR thallium flux, dofetilide IC70 present | hit rate 0.51% among 310,000 | activation (rescue from dofetilide block), less the hit threshold, % at 10 µM | Q12809 | AID 1511;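 active = activation above the mean of controls blocked by dofetilide plus 5 SD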;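 note: thallium influx through hERG after potassium depolarization seen as dye fluorescence rise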
KCNK3 block = human KCNK3 channel inhibition, primary screen. O14649. CHO-KCNK3 thallium flux, FluxOR fluorescence; stronger effect = lower value. B-score at 10 µM. hit rate 0.84% among 340,000. AID 602410;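 active = B-score under library mean minus 4 SD, starting fluorescence ratio at most library mean plus 5 SD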;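 note: more negative B-score means stronger inhibition of thallium flux through KCNK3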
KCNK9 block conf = human KCNK9 inhibitor confirmation; AID 492992; HEK293 KCNK9 cells, FluxOR thallium flux fluorescence; shares compounds with KCNK9 block; inhibition, % at 10 µM; hit rate 43% among 4,900;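 active = thallium signal inhibited by more than 5 SD of the compound-free buffer control wells, on both duplicate plates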;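 note: 0% = assay buffer control wells without compound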
Kir2-1 spec = mouse Kir2.1 off-target activity of KCNK9 modulators. shares compounds with KCNK9 block. Kir2.1 cells, FluxOR thallium flux fluorescence. inhibition, % at 10 µM. hit rate 4% among 4,900. AID 492993;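 active = thallium signal drop more than 5 SD beyond the mean of the no-compound control wells, seen in both duplicate plates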;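 note: signal is fluorescence rise after thallium addition divided by baseline fluorescence; plate controls were assay buffer only for no effect and full block by chlorpromazine control for full effect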
HEK293 Tl ctr = second counter-screen for KCNK9 modulators: effect in non-induced cells; shares compounds with KCNK9 block; inhibition, % at 10 µM; non-induced KCNK9-HEK293, FluxOR thallium flux; hit rate 40% among 4,900;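 active = thallium signal drop beyond 5 SD of the untreated control mean, on both duplicate plates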;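 note: plate controls were buffer only IC0 wells for no effect and SID17386958 at its maximal inhibitory level for full effect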
KCNK3 confirm = human KCNK3 channel inhibition, confirmation assay | hit rate 99% among 2,400 | ratio percent of control, % at 10 µM | CHO-KCNK3 thallium flux, FluxOR fluorescence; 0% buffer, 100% carvedilol maximal block | shares compounds with KCNK3 block;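 active = ratio percent of control, averaged over triplicates, above buffer control mean plus 5 SD, cut at about 64% in these data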;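 note: ratio is the fluorescence rise from min to max over baseline after thallium stimulus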
KCNK3 uninduced = KCNK3 inhibitor counter-screen hit in non-induced cells | non-induced KCNK3 parental cells, FluxOR thallium flux; stronger effect = lower value | shares compounds with KCNK3 block | thallium flux ratio (lower = more inhibition) at 10 µM | hit rate 40% among 2,400;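 active = thallium flux ratio, averaged over three wells, more than 5 SD below the buffer control mean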;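 note: host cells are CHO cells without KCNK3 induction; ratio is peak minus trough fluorescence over baseline then normalized to buffer controls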
Numbers without * were called inactive.

For O=c1cc(N2CCCCC2)c(-c2ccccc2)nn1Cc1ccccc1Cl the results were KCNQ1 inh inactive, KCNQ1 pot inactive, Kir21 inh 0.55, KCNK9 block -18*, hERG rescue -2, KCNK3 block -9.1*, KCNK9 block conf 38%*, Kir2-1 spec inactive, HEK293 Tl ctr 38%*, KCNK3 confirm 112* and KCNK3 uninduced inactive.
For O=C(CNc1ccccc1F)Nc1cccc2ccccc12 the results were KCNQ1 inh inactive, KCNQ1 pot inactive, Kir21 inh 1.6, KCNK9 block -12*, hERG rescue -3, KCNK3 block -14*, KCNK9 block conf 49%*, Kir2-1 spec inactive, HEK293 Tl ctr inactive, KCNK3 confirm 112* and KCNK3 uninduced 0.16*.
Cc1cccc(C)c1NC(=O)c1sccc1SCc1cccc(C(F)(F)F)c1 was read as KCNQ1 inh inactive, KCNQ1 pot inactive, Kir21 inh 0.72, KCNK9 block -14*, hERG rescue -9, KCNK3 block -9.4*, KCNK9 block conf 56%*, Kir2-1 spec 49%*, HEK293 Tl ctr 45%*, KCNK3 confirm 101* and KCNK3 uninduced 0.16*.
Clc1cccc(-c2nnc(SC/C=C/c3ccccc3)n2Cc2ccco2)c1 was read as KCNQ1 inh inactive, KCNQ1 pot inactive, Kir21 inh -3.9, KCNK9 block -15*, hERG rescue -13, KCNK3 block -12*, KCNK9 block conf 44%*, Kir2-1 spec 74%*, HEK293 Tl ctr 38%*, KCNK3 confirm 110* and KCNK3 uninduced 0.15*.
O=C(COc1ccc2c(c1)OCO2)Nc1ccccc1F was read as KCNQ1 inh inactive, KCNQ1 pot inactive, Kir21 inh 0.49, KCNK9 block inactive, hERG rescue -10 and KCNK3 block inactive.
`CC1CCCN(C(=O)CSc2ncccn2)C1` (stereo not given) gave KCNQ1 inh inactive, KCNQ1 pot inactive, Kir21 inh -0.81, KCNK9 block inactive, hERG rescue -7 and KCNK3 block inactive.
`Cc1ccc(CN2CC(C(=O)Nc3ccc(S(=O)(=O)N4CCCCC4)cc3)CC2=O)cc1` (stereo not given) gave KCNQ1 inh inactive, KCNQ1 pot inactive, Kir21 inh -1.7, KCNK9 block inactive, hERG rescue -2 and KCNK3 block inactive.
`Cc1cccc(C)c1OCC(=O)Nc1oc(-c2ccccc2)c(-c2ccccc2)c1C#N` gave KCNQ1 inh inactive, KCNQ1 pot inactive, Kir21 inh 0.62, KCNK9 block -17*, hERG rescue -4, KCNK3 block inactive, KCNK9 block conf 32%*, Kir2-1 spec inactive, HEK293 Tl ctr 24%*, KCNK3 confirm 119* and KCNK3 uninduced 0.15*.
Screening Cc1ccc2c(c1)N(CCC(=O)NC1CCCCC1)C(=O)CO2 returned KCNQ1 inh inactive, KCNQ1 pot inactive, Kir21 inh -0.3, KCNK9 block inactive, hERG rescue -9, KCNK3 block inactive, KCNK9 block conf inactive, Kir2-1 spec inactive and HEK293 Tl ctr inactive.
Screening COC(=O)c1ccc(CNC(=O)C2CCC(=O)N(CCc3ccccc3)C2)cc1 (stereo not given) returned KCNQ1 inh inactive, KCNQ1 pot inactive, Kir21 inh -0.56, KCNK9 block inactive, hERG rescue -9 and KCNK3 block inactive.
O=C(Nc1cccc(-c2nc3ncccc3o2)c1)c1cc2ccccc2o1 was read as KCNQ1 inh inactive, KCNQ1 pot inactive, Kir21 inh 0.89, KCNK9 block -8.3*, hERG rescue -22, KCNK3 block inactive, KCNK9 block conf 66%*, Kir2-1 spec inactive and HEK293 Tl ctr inactive.
`CCC(=O)c1ccccc1OCCCN1CCC(Cc2ccccc2)CC1` gave KCNQ1 inh inactive, KCNQ1 pot inactive, Kir21 inh -5.4*, KCNK9 block inactive, hERG rescue -17, KCNK3 block -10*, KCNK9 block conf inactive, Kir2-1 spec inactive, HEK293 Tl ctr inactive, KCNK3 confirm 88* and KCNK3 uninduced 0.13*.
Screening Cc1ccc(C(=O)N(CCc2ccccc2)Cc2ccccc2)cc1S(=O)(=O)N1CCCCC1 returned KCNQ1 inh inactive, KCNQ1 pot inactive, Kir21 inh -0.62, KCNK9 block -13*, hERG rescue -13, KCNK3 block -9.1*, KCNK9 block conf 76%*, Kir2-1 spec inactive, HEK293 Tl ctr 30%*, KCNK3 confirm 103* and KCNK3 uninduced inactive.
For CCc1cc2cccc(C)c2nc1SCC(=O)NC1CCCC1 the results were KCNQ1 inh inactive, KCNQ1 pot inactive, Kir21 inh -2.5, KCNK9 block -9*, hERG rescue -5, KCNK3 block -11*, KCNK9 block conf 52%*, Kir2-1 spec inactive, HEK293 Tl ctr 26%*, KCNK3 confirm 104* and KCNK3 uninduced inactive.
For COc1ccc(C2=C3C(=O)OCC3Cc3ncn(Cc4ccccc4)c32)cc1 (stereo not given) the results were KCNK3 block inactive.
`COc1cccc(C(=O)N(Cc2nc(-c3cccc(C)c3)no2)C(C)C)c1OC` gave KCNQ1 inh inactive, KCNQ1 pot inactive, Kir21 inh -0.41, KCNK9 block inactive, hERG rescue -12, KCNK3 block inactive, KCNK9 block conf inactive, Kir2-1 spec inactive and HEK293 Tl ctr inactive.
COc1ccc(NC(=O)C(c2ccc(OC)cc2)N(Cc2ccco2)C(=O)CC2NC(=O)NC2=O)cc1 (stereo not given) was read as KCNQ1 inh inactive, KCNQ1 pot inactive, Kir21 inh 0.04, KCNK9 block inactive, hERG rescue -1 and KCNK3 block inactive.
Screening CC(C)c1cc(CN2CCN(CCC#N)CC2)cc(C(C)C)c1O returned KCNQ1 inh inactive, KCNQ1 pot inactive, Kir21 inh 1.2, KCNK9 block inactive, hERG rescue -2, KCNK3 block inactive, KCNK9 block conf inactive, Kir2-1 spec inactive and HEK293 Tl ctr inactive.
Screening Cc1ccc(N(CC(=O)Nc2cc(Cl)ccc2Oc2ccccc2)S(C)(=O)=O)c(C)c1 returned KCNQ1 inh inactive, KCNQ1 pot inactive, Kir21 inh 0.92, KCNK9 block inactive, hERG rescue -8 and KCNK3 block inactive.

Bioassay records (PubChem BioAssay)
